According to ChEMBL document CHEMBL3045743, “Synthesis and herbicidal activity of isoindoline-1,3-dione substituted benzoxazinone derivatives containing a carboxylic ester group” (J Agric Food Chem, 2009):

Columns and labels:
Chenopodium album [1] = assay: Post-emergence herbicidal activity against Chenopodium album assessed as growth inhibition at 7.5 g.a.i./ha applied at two-leaf stage measured after 15 days; format: functional; details: 360 h, read-out: GI
Outline: (§1)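 Pot-grown weeds sown 5 mm deep in greenhouse clay soil (pH 6.5, 1.7% organic matter, CEC 12.9 cmol/kg) at 22-25 °C. Stock diluted with water and sprayed post-emergence: dicots at 2-leaf stage, monocots at 1-leaf stage. Untreated and DMF solvent controls were included. % growth inhibition was scored visually versus untreated controls after 15 days. Triplicates averaged.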

Chenopodium album [2] = assay: Pre-emergence herbicidal activity against Chenopodium album assessed as growth inhibition at 7.5 g.a.i./ha applied 24 hr after seeds were sown measured after 15 days; format: functional; details: read-out: GI
Outline: (§2)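 Weeds sown 5 mm deep in pots of greenhouse clay soil (pH 6.5, 37.5% clay, CEC 12.9 cmol/kg) and grown at 22-25 °C. Water-diluted formulation was applied pre-emergence 24 h after sowing. Untreated and DMF solvent controls were included. Growth inhibition was visually rated in % against untreated controls after 15 days, as the mean of triplicates.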

Chenopodium album [3] = assay: Post-emergence herbicidal activity against Chenopodium album assessed as growth inhibition at 37.5 g.a.i./ha applied at two-leaf stage measured after 15 days; format: functional; details: 360 h, read-out: GI; outline: as §1
Triticum aestivum = assay: (§3) Phytotoxicity against Triticum aestivum (wheat) assessed as growth inhibition at 75 g.a.i/ha pre-emergent application measured after 15 days by greenhouse crop selectivity assay; format: organism-based; details: in vivo, other, 360 h
Outline: (§4)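 Pre-emergence greenhouse crop selectivity test on pot-grown plants in clay soil (pH 6.5, 1.7% organic matter, 37.5% clay, CEC 12.9 cmol/kg). Stock solutions were diluted with water and applied at 300, 150, 75 or 37.5 g a.i./ha, in triplicate. After 15 days, phytotoxicity was scored visually against untreated controls as % crop growth inhibition, averaged over the triplicates.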

Glycine max [4] = assay: Phytotoxicity against Glycine max (soybean) assessed as growth inhibition at 75 g.a.i/ha pre-emergent application measured after 15 days by greenhouse crop selectivity assay; format: organism-based; details: in vivo, other, 360 h; outline: as §4
[5] = tested on: Brassica rapa subsp. oleifera; assay: Phytotoxicity against Brassica rapa subsp. oleifera assessed as growth inhibition at 7.5 to 60 g.a.i/ha post-emergent application measured after 15 days by greenhouse crop selectivity assay; format: organism-based; details: in vivo, other, 360 h
Outline: (§5)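 Postemergence crop selectivity test on pot-grown plants in a greenhouse, in clay soil (pH 6.5, 1.7% organic matter, CEC 12.9 cmol/kg). Stock was diluted with water and sprayed at 60, 30, 15 or 7.5 g a.i./ha, in triplicate. Growth inhibition was rated visually against untreated controls after 15 days and given as the triplicate mean percentage.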

Zea mays [6] = assay: Phytotoxicity against Zea mays (maize) assessed as growth inhibition at 37.5 g.a.i/ha pre-emergent application measured after 15 days by greenhouse crop selectivity assay; format: organism-based; details: in vivo, other, 360 h; outline: as §4
Amaranthus spinosus [7] = assay: Pre-emergence herbicidal activity against Amaranthus spinosus assessed as growth inhibition at 7.5 g.a.i./ha applied 24 hr after seeds were sown measured after 15 days; format: functional; details: read-out: GI; outline: as §2
[8] = Phytotoxicity against Oryza sativa (rice) assessed as growth inhibition at 37.5 g.a.i/ha pre-emergent application measured after 15 days by greenhouse crop selectivity assay; format: organism-based, L.; details: in vivo, 37.5 g.a.i/ha, read-out: GI; outline: as §4
Digitaria sanguinalis [9] = assay: Pre-emergence herbicidal activity against Digitaria sanguinalis (hairy crabgrass) assessed as growth inhibition at 75 g.a.i./ha applied 24 hr after seeds were sown measured after 15 days; format: functional; details: read-out: GI; outline: as §2
Digitaria sanguinalis [10] = assay: Post-emergence herbicidal activity against Digitaria sanguinalis (hairy crabgrass) assessed as growth inhibition at 37.5 g.a.i./ha applied at one-leaf stage measured after 15 days; format: functional; details: 360 h, read-out: GI; outline: as §1
[11] = Phytotoxicity against Triticum aestivum (wheat) assessed as growth inhibition at 300 g.a.i/ha pre-emergent application measured after 15 days by greenhouse crop selectivity assay; format: organism-based; details: in vivo, read-out: GI; outline: as §4
Arachis hypogaea [12] = assay: Phytotoxicity against Arachis hypogaea (peanut) assessed as growth inhibition at 300 g.a.i/ha pre-emergent application measured after 15 days by greenhouse crop selectivity assay; format: organism-based; details: in vivo, other, 360 h; outline: as §4
Abutilon theophrasti [13] = assay: Post-emergence herbicidal activity against Abutilon theophrasti (velvetleaf) assessed as growth inhibition at 7.5 g.a.i./ha applied at two-leaf stage measured after 15 days; format: functional; details: 360 h, read-out: GI; outline: as §1
Abutilon theophrasti [14] = assay: Pre-emergence herbicidal activity against Abutilon theophrasti (velvetleaf) assessed as growth inhibition at 15 g.a.i./ha applied 24 hr after seeds were sown measured after 15 days; format: functional; details: read-out: GI; outline: as §2
Glycine max [15] = assay: Phytotoxicity against Glycine max (soybean) assessed as growth inhibition at 7.5 to 60 g.a.i/ha post-emergent application measured after 15 days by greenhouse crop selectivity assay; format: organism-based; details: in vivo, other, 360 h; outline: as §5
Echinochloa crus-galli [16] = assay: Post-emergence herbicidal activity against Echinochloa crus-galli (barnyard grass) assessed as growth inhibition at 37.5 g.a.i./ha applied at one-leaf stage measured after 15 days; format: functional; details: 360 h, read-out: GI; outline: as §1
Gossypium [17] = assay: Phytotoxicity against Gossypium (cotton) assessed as growth inhibition at 150 g.a.i/ha pre-emergent application measured after 15 days by greenhouse crop selectivity assay; format: organism-based; details: in vivo, other, 360 h; outline: as §4
Digitaria sanguinalis [18] = assay: Post-emergence herbicidal activity against Digitaria sanguinalis(hairy crabgrass) assessed as growth inhibition at 15 g.a.i./ha applied at one-leaf stage measured after 15 days; format: functional; details: 360 h, read-out: GI; outline: as §1
Amaranthus spinosus [19] = assay: Post-emergence herbicidal activity against Amaranthus spinosus assessed as growth inhibition at 37.5 g.a.i./ha applied at two-leaf stage measured after 15 days; format: functional; details: 360 h, read-out: GI; outline: as §1
Setaria viridis = assay: Pre-emergence herbicidal activity against Setaria viridis (green foxtail) assessed as growth inhibition at 75 g.a.i./ha applied 24 hr after seeds were sown measured after 15 days; format: functional; details: read-out: GI
Outline: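 Preliminary pre-emergence screen at a single rate of 75 g a.i./ha. Stock diluted with water and sprayed on greenhouse pots 24 h after seeds were sown 5 mm deep in clay soil (pH 6.5, 1.7% organic matter); grown at 22-25 °C. Untreated and DMF solvent controls included; triplicate. Visual % growth inhibition vs untreated after 15 days, averaged and banded (>80% top band).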

Echinochloa crus-galli [20] = assay: Pre-emergence herbicidal activity against Echinochloa crus-galli (barnyard grass) assessed as growth inhibition at 15 g.a.i./ha applied 24 hr after seeds were sown measured after 15 days; format: functional; details: read-out: GI; outline: as §2
Zea mays [21] = assay: (§6) Phytotoxicity against Zea mays (maize) assessed as growth inhibition at 300 g.a.i/ha pre-emergent application measured after 15 days by greenhouse crop selectivity assay; format: organism-based; details: in vivo, other, 360 h; outline: as §4
Gossypium [22] = assay: Phytotoxicity against Gossypium (cotton) assessed as growth inhibition at 75 g.a.i/ha pre-emergent application measured after 15 days by greenhouse crop selectivity assay; format: organism-based; details: in vivo, other, 360 h; outline: as §4
Zea mays [23] = assay: Phytotoxicity against Zea mays (maize) assessed as growth inhibition at 75 g.a.i/ha pre-emergent application measured after 15 days by greenhouse crop selectivity assay; format: organism-based; details: in vivo, other, 360 h; outline: as §4
Digitaria sanguinalis [24] = assay: Pre-emergence herbicidal activity against Digitaria sanguinalis (hairy crabgrass) assessed as growth inhibition at 7.5 g.a.i./ha applied 24 hr after seeds were sown measured after 15 days; format: functional; details: read-out: GI; outline: as §2
Chenopodium album [25] = assay: Post-emergence herbicidal activity against Chenopodium album assessed as growth inhibition at 15 g.a.i./ha applied at two-leaf stage measured after 15 days; format: functional; details: 360 h, read-out: GI; outline: as §1
Arachis hypogaea [26] = assay: Phytotoxicity against Arachis hypogaea (peanut) assessed as growth inhibition at 37.5 g.a.i/ha pre-emergent application measured after 15 days by greenhouse crop selectivity assay; format: organism-based; details: in vivo, other, 360 h; outline: as §4
[27] = as §3; format: organism-based; details: in vivo, 75 g.a.i/ha, read-out: GI; outline: as §4
[28] = as §6; format: organism-based; details: in vivo, 300 g.a.i/ha, read-out: GI; outline: as §4

SMILES	inhibition of growth at 7.5 g/ha (Chenopodium album [1]) [%]	inhibition of growth at 7.5 g/ha (Chenopodium album [2]) [%]	inhibition of growth at 37.5 g/ha (Chenopodium album [3]) [%]	Activity [5]	growth inhibition (GI) (Zea mays [6])	inhibition of growth at 7.5 g/ha (Amaranthus spinosus [7]) [%]	inhibition at 360 h [8] [%]	inhibition of growth at 75 g/ha (Digitaria sanguinalis [9]) [%]	inhibition of growth at 37.5 g/ha (Digitaria sanguinalis [10]) [%]	inhibition at 360 h [11] [%]	growth inhibition (GI) (Arachis hypogaea [12])	inhibition of growth at 7.5 g/ha (Abutilon theophrasti [13]) [%]	inhibition of growth at 15 g/ha (Abutilon theophrasti [14]) [%]	Activity (Glycine max [15])	inhibition of growth at 37.5 g/ha (Echinochloa crus-galli [16]) [%]	growth inhibition (GI) (Gossypium [17])	inhibition of growth at 15 g/ha (Digitaria sanguinalis [18]) [%]	inhibition of growth at 37.5 g/ha (Amaranthus spinosus [19]) [%]	inhibition of growth at 75 g/ha (Setaria viridis) [%]	inhibition of growth at 15 g/ha (Echinochloa crus-galli [20]) [%]	other results
CCOC(=O)C(C)N1C(=O)C(C)Oc2cc(F)c(N3C(=O)C4=C(CCCC4)C3=O)cc21 (centres undefined)	100	100	100	Toxic	Not Active	90	> 10	> 80	50	> 10	Not Active	100	0	Toxic	50	Not Active	30	100	> 80	10	growth inhibition (GI) (Triticum aestivum): Not Active; growth inhibition (GI) (Glycine max [4]): Not Active; growth inhibition (GI) (Zea mays [21]): Not Active; growth inhibition (GI) (Gossypium [22]): Not Active; growth inhibition (GI) (Zea mays [23]): Not Active; inhibition of growth at 7.5 g/ha (Digitaria sanguinalis [24]): 0%; inhibition of growth at 15 g/ha (Chenopodium album [25]): 100%; growth inhibition (GI) (Arachis hypogaea [26]): Not Active
C#CCN1C(=O)COc2cc(F)c(N3C(=O)C4=C(CCCC4)C3=O)cc21 [FLUMIOXAZIN]	100	100	100	Toxic	Not Active	100	> 10	> 80	95	> 10	Not Active	100	80	Toxic	80	Not Active	90	100	> 80	50	inhibition at 360 h [27]: > 10%; inhibition at 360 h [28]: > 10%; growth inhibition (GI) (Gossypium [22]): Not Active; inhibition of growth at 7.5 g/ha (Digitaria sanguinalis [24]): 0%; inhibition of growth at 15 g/ha (Chenopodium album [25]): 100%; growth inhibition (GI) (Arachis hypogaea [26]): Not Active
